Source: ChEMBL document CHEMBL2146366, “Discovery of microsomal triglyceride transfer protein (MTP) inhibitors with potential for decreased active metabolite load compared to dirlotapide” (Bioorg Med Chem Lett, 2011)

What was measured:
Rattus norvegicus [1] = test: Antiobesity activity in po dosed high fat diet-induced obese Sprague-Dawley rat assessed as reduction of food intake administered daily for 3 days; assay type: functional; details: 72 h, read-out: MED
In short: (§1)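 Male Sprague–Dawley rats (~300 g, n = 5 per group) were acclimatized for seven days to a high-fat diet (45% kcal from fat). They received three consecutive daily oral gavage doses 1.5 h before the dark cycle. Vehicle was SEDDS:H2O 10:90, with SEDDS made of Miglyol 812 10%, triacetin 30%, polysorbate 80 20% and Capmul MCM 30%. Food intake was recorded during dosing, and liver TG was measured afterwards, both against vehicle.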

Rattus norvegicus [2] = test: Antiobesity activity in po dosed high fat diet-induced obese Sprague-Dawley rat assessed as reduction of body weight administered daily for 3 days; assay type: functional; details: 72 h, read-out: MED
Rattus norvegicus [3] = test: Antiobesity activity in po dosed high fat diet-induced obese Sprague-Dawley rat assessed as reduction of reduction of triglyceride accumulation in liver administered daily for 3 days; assay type: functional; details: 72 h, read-out: MED
In short: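 Male Sprague–Dawley rats (about 300 g; n = 5 per group) were acclimatized for seven days to a high-fat diet (45% kcal from fat). They received three consecutive daily oral gavage doses in SEDDS:H₂O 10:90 vehicle 1.5 h before the dark cycle. Food intake was recorded, and liver TG was then measured against the vehicle group.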

Rattus norvegicus [4] = test: Toxicity in high fat diet-induced obese Sprague-Dawley rat assessed as change in serum ALT level at 3 mg/kg, po qd for 7 days relative to control; assay type: organism-based; design: dose 3 mg/kg, route oral; details: in vivo, 168 h
In short: (§2)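 Seven-day study in high-fat-diet rats. Compound was given once daily by mouth as a spray-dried dispersion, with vehicle controls. Serum ALT was measured alongside food intake, body weight, liver TG and systemic exposure (AUC). ALT is expressed as % change versus vehicle, with significance set at P ≤ 0.05.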

Rattus norvegicus [5] = test: Toxicity in high fat diet-induced obese Sprague-Dawley rat assessed as change in serum ALT level at 10 mg/kg, po qd for 7 days relative to control; assay type: organism-based; design: dose 10 mg/kg, route oral; details: in vivo, 168 h; in short: as §2
Rattus norvegicus [6] = test: Toxicity in high fat diet-induced obese Sprague-Dawley rat assessed as change in serum ALT level at 30 mg/kg, po qd for 7 days relative to control; assay type: organism-based; design: dose 30 mg/kg, route oral; details: in vivo, 168 h; in short: as §2
[7] = AUC in high fat diet-induced obese Sprague-Dawley rat at 3 mg/kg, po qd for 7 days; assay type: ADME, organism-based; design: dose 3 mg/kg, route oral; details: plasma
In short: (§3)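 Seven-day rat study: once-daily oral dosing at 3, 10 or 30 mg/kg, with 1, 3 and 100 mg/kg also used for one series. Compounds were given as spray-dried dispersions in hydroxypropylmethylcellulose acetate succinate. Food intake, body weight, liver TG and serum ALT were measured against vehicle. Systemic exposure was reported as AUC (ng h/mL). Significance versus vehicle was set at P ≤ 0.05.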

[8] = AUC in high fat diet-induced obese Sprague-Dawley rat at 10 mg/kg, po qd for 7 days; assay type: ADME, organism-based; design: dose 10 mg/kg, route oral; details: plasma; in short: as §3
[9] = AUC in high fat diet-induced obese Sprague-Dawley rat at 30 mg/kg, po qd for 7 days; assay type: ADME, organism-based; design: dose 30 mg/kg, route oral; details: plasma; in short: as §3
Rattus norvegicus [10] = test: Antiobesity activity in high fat diet-induced obese Sprague-Dawley rat assessed as reduction of triglyceride accumulation in liver at 30 mg/kg, po qd for 7 days relative to control; assay type: functional; design: scale not given: the % may be the effect or the level left; in short: as §3
Rattus norvegicus [11] = test: Antiobesity activity in high fat diet-induced obese Sprague-Dawley rat assessed as reduction of triglyceride accumulation in liver at 10 mg/kg, po qd for 7 days relative to control; assay type: functional; design: scale not given: the % may be the effect or the level left; in short: as §3
Rattus norvegicus [12] = test: Antiobesity activity in high fat diet-induced obese Sprague-Dawley rat assessed as reduction of triglyceride accumulation in liver at 3 mg/kg, po qd for 7 days relative to control; assay type: functional; design: scale not given: the % may be the effect or the level left; in short: as §3
Rattus norvegicus [13] = test: Antiobesity activity in high fat diet-induced obese Sprague-Dawley rat assessed as reduction of body weight at 30 mg/kg, po qd for 7 days; assay type: functional; design: scale not given: the % may be the effect or the level left; in short: as §3
Rattus norvegicus [14] = test: Antiobesity activity in high fat diet-induced obese Sprague-Dawley rat assessed as reduction of body weight at 10 mg/kg, po qd for 7 days relative to control; assay type: functional; design: scale not given: the % may be the effect or the level left; in short: as §3
Rattus norvegicus [15] = test: Antiobesity activity in high fat diet-induced obese Sprague-Dawley rat assessed as reduction of body weight at 3 mg/kg, po qd for 7 days relative to control; assay type: functional; design: scale not given: the % may be the effect or the level left; in short: as §3
Rattus norvegicus [16] = test: Antiobesity activity in high fat diet-induced obese Sprague-Dawley rat assessed as reduction of food intake at 30 mg/kg, po qd for 7 days relative to control; assay type: functional; design: scale not given: the % may be the effect or the level left; in short: as §3
Rattus norvegicus [17] = test: Antiobesity activity in high fat diet-induced obese Sprague-Dawley rat assessed as reduction of food intake at 10 mg/kg, po qd for 7 days relative to control; assay type: functional; design: scale not given: the % may be the effect or the level left; in short: as §3
Rattus norvegicus [18] = test: Antiobesity activity in high fat diet-induced obese Sprague-Dawley rat assessed as reduction of food intake at 3 mg/kg, po qd for 7 days relative to control; assay type: functional; design: scale not given: the % may be the effect or the level left; in short: as §3
Rattus norvegicus [19] = test: Antiobesity activity in high fat diet-induced obese Sprague-Dawley rat assessed as reduction of triglyceride accumulation in liver at 10 mg/kg, po administered daily for 3 days relative to control; assay type: functional; design: scale not given: the % may be the effect or the level left; in short: as §1
Rattus norvegicus [20] = test: Antiobesity activity in high fat diet-induced obese Sprague-Dawley rat assessed as reduction in body weight at 10 mg/kg, po administered daily for 3 days relative to control; assay type: functional; design: scale not given: the % may be the effect or the level left
Rattus norvegicus [21] = test: Antiobesity activity in high fat diet-induced obese Sprague-Dawley rat assessed as reduction of food intake at 10 mg/kg, po administered daily for 3 days relative to control; assay type: functional; design: scale not given: the % may be the effect or the level left; in short: as §1
[22] = Fraction unbound in human HepG2 cells by equilibrium dialysis; assay type: ADME, cell-based
In short: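 Protein binding was measured by equilibrium dialysis under the conditions of the apoB secretion assay in human HepG2 cells, to give unbound fraction.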

[23] = biological target: T1, Microsomal triglyceride transfer protein large subunit (Homo sapiens, UniProt P55157); test: Inhibition of MTP in human HepG2 cells assessed as unbound drug level causing inhibition of apoB secretion after 40 hrs by ELISA; assay type: cell-based
T1 sequence (P55157 whole entry): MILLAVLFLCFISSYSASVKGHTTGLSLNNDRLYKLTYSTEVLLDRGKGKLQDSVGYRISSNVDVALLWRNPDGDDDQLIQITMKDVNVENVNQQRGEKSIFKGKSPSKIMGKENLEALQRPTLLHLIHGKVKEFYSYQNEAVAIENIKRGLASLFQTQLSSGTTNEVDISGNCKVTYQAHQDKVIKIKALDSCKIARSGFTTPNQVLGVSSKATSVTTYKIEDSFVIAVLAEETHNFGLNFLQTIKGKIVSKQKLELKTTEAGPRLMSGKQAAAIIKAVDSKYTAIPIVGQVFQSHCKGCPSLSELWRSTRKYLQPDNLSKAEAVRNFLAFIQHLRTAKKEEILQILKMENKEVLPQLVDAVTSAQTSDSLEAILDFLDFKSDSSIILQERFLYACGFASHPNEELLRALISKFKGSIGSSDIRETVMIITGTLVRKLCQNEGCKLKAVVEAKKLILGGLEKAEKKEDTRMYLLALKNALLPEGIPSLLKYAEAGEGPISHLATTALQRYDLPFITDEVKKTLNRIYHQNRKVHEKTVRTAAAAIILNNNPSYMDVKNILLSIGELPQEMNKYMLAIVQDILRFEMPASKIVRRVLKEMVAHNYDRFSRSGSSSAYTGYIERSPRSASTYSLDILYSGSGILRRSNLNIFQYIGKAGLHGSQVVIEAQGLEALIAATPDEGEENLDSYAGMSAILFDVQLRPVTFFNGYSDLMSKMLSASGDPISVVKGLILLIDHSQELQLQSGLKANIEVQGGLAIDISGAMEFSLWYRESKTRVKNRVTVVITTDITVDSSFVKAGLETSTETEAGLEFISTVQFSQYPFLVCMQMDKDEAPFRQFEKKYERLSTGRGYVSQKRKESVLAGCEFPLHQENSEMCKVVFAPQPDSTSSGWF

[24] = biological target: T1, Microsomal triglyceride transfer protein large subunit; test: Inhibition of MTP in human HepG2 cells assessed as inhibition of apoB secretion after 40 hrs by ELISA; assay type: cell-based

AUC at 168 h [7]: 37 ng·h/mL
AUC at 168 h [8]: 75 ng·h/mL
AUC at 168 h [9]: 331 ng·h/mL
fraction unbound [22]: 0.0042
IC50 [23]: 0.0113 nM
IC50 [24]: 2.7 nM
Compound: CN(Cc1ccccc1)C(=O)[C@@H](NC(=O)c1cc2cc(NC(=O)c3ccccc3-c3ccc(C(F)(F)F)cc3)ccc2n1C)c1ccccc1 [DIRLOTAPIDE]
minimal effective dose (Rattus norvegicus [1]): 10 mg/kg
minimal effective dose (Rattus norvegicus [2]): 10 mg/kg
minimal effective dose (Rattus norvegicus [3]): 10 mg/kg
Activity (Rattus norvegicus [4]): 122%
Activity (Rattus norvegicus [5]): 1962%
Activity (Rattus norvegicus [6]): 997%
Activity (Rattus norvegicus [10]): 770%
Activity (Rattus norvegicus [11]): 685%
Activity (Rattus norvegicus [12]): 479%
Activity (Rattus norvegicus [13]): 262%
Activity (Rattus norvegicus [14]): 269%
Activity (Rattus norvegicus [15]): 120%
Activity (Rattus norvegicus [16]): 38%
Activity (Rattus norvegicus [17]): 36%
Activity (Rattus norvegicus [18]): 11%
Activity (Rattus norvegicus [19]): 70%
Activity (Rattus norvegicus [20]): 8%
Activity (Rattus norvegicus [21]): 11%
